Measured values: publication PMC6217806 (European journal of medicinal chemistry, 2018)

Assays:
Format in all cases: cell-based
[1] = test system: HIV-1 NL4-3 Nanoluc-sec; settings: for SI, selectivity index, calculated as CC50/EC50: CC50 (MT4) / EC50 (HIV-1 in MT4)
[2] = CytoTox-Glo cytotoxicity assay in MT4 cells; settings: human
[3] = test system: T cell latent HIV-1 model JLat-A2; assay: FACS analysis of GFP-expressing J-Lat; settings: JLat-A2, 10 and 50 nM, 72 h
Outline: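 J-Lat (A2) latently infected cells at 1×10⁶ cells/well, incubated with test compounds at various concentrations, 37 °C, 72 h. GFP-expressing cells scored by flow cytometry.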

[4] = Cytotoxicity against U937 cell; settings: human, U937 cells
Outline: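 Cells cultured 3 days with test compound over a concentration range. Viability read by CytoTox-Glo cytotoxicity assay per manufacturer's protocol, same method as for MT4 cells. CC50 taken as the concentration giving 50% reduction in cell viability.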

Structure (SMILES)	SI, selectivity index, calculated as CC50/EC50 [1]	other results
CC1=C[C@@H]2C(=O)[C@]3(C=C(C)[C@H](O)[C@@]3(O)[C@@H]1OC(=O)c1ccccc1)[C@H](C)C[C@@H]1[C@H]2C1(C)C [Compound 1, 5-O-benzoyl-20-deoxyingenol]	>216	
CC1=C[C@@H]2C(=O)[C@]3(C=C(C)[C@H](OC(=O)c4ccccc4)[C@@]3(O)[C@@H]1O)[C@H](C)C[C@@H]1[C@H]2C1(C)C [Compound 2, 3-O-benzoyl-20-deoxyingenol]	>302	
CC(=O)O[C@H]1C(C)=C[C@]23C(=O)[C@@H](C=C(C)[C@@H](OC(=O)c4ccccc4)[C@]12O)[C@H]1[C@@H](C[C@H]3C)C1(C)C [Compound 3, kansuiphorin C]	>23	
CC(=O)OCC1=C[C@@H]2C(=O)[C@]3(C=C(C)[C@H](O)[C@@]3(O)[C@@H]1O)[C@H](C)C[C@@H]1[C@H]2C1(C)C [Compound 4, ingenol monoacetate]	>10	
CCCCCCCCCCCC(=O)O[C@@]12C[C@@H](C)[C@]34C=C(C)[C@H](OC(=O)C(C)C(C)C)[C@@]3(O)[C@H](O)C(CO)=C[C@H](C4=O)[C@@H]1C2(C)C (some centres unmarked) [Compound 5, 3-O-(2,3-dimethylbutanoyl)-13-O-dodecanoylingenol]	>7500	
C=C1[C@H](OC(=O)c2ccccc2)[C@H]2[C@@H](OC(C)=O)[C@](C)(O)[C@H](OC(C)=O)[C@]2(O)C(=O)[C@@H](C)[C@H]2O[C@@H]2C(C)(C)C(=O)[C@H](O)[C@H]1OC(=O)c1ccccc1 [Compound 7, kansuinin C]		anti-HIV activity ([1]; jatrophane diterpenoids isolated from E3-fraction): no anti-HIV activity
CCCCCCCCCCCC(=O)O[C@@]12C[C@@H](C)[C@]34C=C(C)[C@H](O)[C@@]3(O)[C@H](O)C(CO)=C[C@H](C4=O)[C@@H]1C2(C)C [Compound 11, 13-oxyingenol-13-dodecanoate]	>273	
COc1ccc(C(=O)O[C@H]2C(C)=C[C@]34C(=O)[C@@H](C=C(C)[C@@H](O)[C@]23O)[C@H]2[C@@H](C[C@H]4C)C2(C)C)cc1 [Compound 12a, 3-(p-Methoxybenzoyl)-20-deoxyingenol]	>64	
COc1ccc(C(=O)O[C@@H]2C(C)=C[C@@H]3C(=O)[C@]4(C=C(C)[C@H](O)[C@@]24O)[C@H](C)C[C@@H]2[C@H]3C2(C)C)cc1 [Compound 12b, 5-(p-methoxybenzoyl)-20-deoxyingenol]	>20	
CC1=C[C@@H]2C(=O)[C@]3(C=C(C)[C@H](OC(=O)/C=C/c4ccccc4)[C@@]3(O)[C@@H]1O)[C@H](C)C[C@@H]1[C@H]2C1(C)C [Compound 13a, 3-(trans-Cinnamoyl)-20-deoxyingenol]	>45	
CC1=C[C@@H]2C(=O)[C@]3(C=C(C)[C@H](O)[C@@]3(O)[C@@H]1OC(=O)/C=C/c1ccccc1)[C@H](C)C[C@@H]1[C@H]2C1(C)C [Compound 13b, 5-(trans-cinnamoyl)-20-deoxyingenol]	>22	
CC1=C[C@@H]2C(=O)[C@]3(C=C(C)[C@H](OC(=O)c4ccc5ccccc5c4)[C@@]3(O)[C@@H]1O)[C@H](C)C[C@@H]1[C@H]2C1(C)C [Compound 14a, 3-(2-Naphthoyl)-20-deoxyingenol]	>543	
C/C=C/C(=O)O[C@H]1C(C)=C[C@]23C(=O)[C@@H](C=C(C)[C@@H](O)[C@]12O)[C@H]1[C@@H](C[C@H]3C)C1(C)C [Compound 15a, 3-Crotonoyl-20-deoxyingenol]	>17	
C/C=C/C(=O)O[C@@H]1C(C)=C[C@@H]2C(=O)[C@]3(C=C(C)[C@H](O)[C@@]13O)[C@H](C)C[C@@H]1[C@H]2C1(C)C [Compound 15b, 5-crotonoyl-20-deoxyingenol]	>16	
C/C=C(\C)C(=O)O[C@H]1C(C)=C[C@]23C(=O)[C@@H](C=C(C)[C@@H](O)[C@]12O)[C@H]1[C@@H](C[C@H]3C)C1(C)C [Compound 16, 3-Tigloyl-20-deoxyingenol]	>46	CC50 at 3 days [2]: > 9.7 µM
C/C=C(/C)C(=O)O[C@H]1C(C)=C[C@]23C(=O)[C@@H](C=C(C)[C@@H](O)[C@]12O)[C@H]1[C@@H](C[C@H]3C)C1(C)C [Compound 17, 3-angeloyl-20-deoxyingenol]	>22.8	
CCCCCCCC(=O)O[C@H]1C(C)=C[C@]23C(=O)[C@@H](C=C(C)[C@@H](O)[C@]12O)[C@H]1[C@@H](C[C@H]3C)C1(C)C [Compound 18, 3-Octanoyl-20-deoxyingenol]	>59.9	
C/C=C(/C)C(=O)O[C@H]1C(C)=C[C@]23C(=O)[C@@H](C=C(CO)[C@@H](O)[C@]12O)[C@H]1[C@@H](C[C@H]3C)C1(C)C [Compound 22, 3-Angeloylingenol]	>2067	activation of green fluorescent protein (GFP) expression [3]: comparable potency
CC1=C[C@]23C(=O)[C@@H](C=C(CO)[C@@H](O)[C@]2(O)[C@H]1OC(=O)c1ccc2ccccc2c1)[C@H]1[C@@H](C[C@H]3C)C1(C)C [Compound 23, 3-(2-Naphthoyl)ingenol]	>6153	activation of green fluorescent protein (GFP) expression [3]: comparable potency; CC50 at 3 days [4]: > 2 µM
